# Results from ChEMBL document CHEMBL4130550, “Antiproliferative Dimeric Aporphinoid Alkaloids from the Roots of Thalictrum cultratum” (J Nat Prod, 2017).
# Experiments:
# [1] = test system: HL-60; experiment: Antiproliferative activity against human HL60 cells after 72 hrs by tryphan blue staining based hematocytometric method; type: functional, cell-based; conditions: HL-60, 72 h
# Summary of the method: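 HL-60 (ATCC) in RPMI-1640 with 10% heat-inactivated FBS, 1 mM glutamine and penicillin/streptomycin, 37 °C, 5% CO2. Cells at 4.5 × 10^4 cells/mL are exposed to a concentration gradient (DMSO stock diluted in absolute EtOH) for 72 h. Trypan blue is added and total cells are counted on a hematocytometer. IC50 is the mean of three parallel experiments. Negative reference is 0.1% DMSO.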
# [2] = test system: PC-3; experiment: Antiproliferative activity against human PC3 cells by MTT assay; type: functional, cell-based
# Summary of the method: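 PC-3 (ATCC) in supplemented RPMI-1640 with 10% FBS at 37 °C, 5% CO2. Log-phase cells get graded concentrations in triplicate. MTT (5 mg/mL solution) is added for a further 4 h, then dissolved in DMSO and read at 490 nm. IC50 is from the average of three parallel experiments. Negative reference is 0.1% DMSO.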
# [3] = test system: PC-3; experiment: Potency index, ratio of 5-fluorouracil IC50 to compound IC50 for human PC3 cells; type: functional
# [4] = test system: HL-60; experiment: Potency index, ratio of 5-fluorouracil IC50 to compound IC50 for human HL60 cells; type: functional
# [5] = test system: PC-3; experiment: Potency index, ratio of camptothecin IC50 to compound IC50 for human PC3 cells; type: functional
SMILES,IC50 [1],IC50 [2],Ratio IC50 [3],Ratio IC50 [4],Ratio IC50 [5]
COc1cc2c(c3c1OCO3)CCN(C)[C@H]2Cc1ccc(Oc2c(OC)c(OC)cc3c2cc2c4c(c(OC)c(OC)c(OC)c43)CCN2C)cc1,1.77 µM,3.29 µM,–,–,–
COc1cc2c(cc1OC)[C@H](Cc1ccc(Oc3c(OC)c(OC)cc4c3cc3c5c(cc(OC)c(OC)c54)CCN3C)cc1)N(C)CC2,4.09 µM,7.86 µM,–,–,–
COc1cc2c(c(Oc3ccc(C[C@H]4c5cc(OC)c(OC)c(OC)c5CC[N@@+]4(C)[O-])cc3)c1OC)C[C@H]1c3c(c(OC)c(OC)c(OC)c3-2)CCN1C,5.05 µM,13.4 µM,–,–,–
COc1cc2c(c(O)c1OC)CC[N@@+](C)([O-])[C@H]2Cc1ccc(Oc2c3c(cc(OC)c2OC)-c2c(OC)c(OC)c(OC)c4c2[C@H](C3)N(C)CC4)cc1,4.57 µM,18.7 µM,–,–,–
COc1cc2c(c(O)c1OC)CCN(C)[C@H]2Cc1ccc(Oc2c(OC)c(OC)cc3c2cc2c4c(c(OC)c(OC)c(OC)c43)CCN2C)cc1,4.28 µM,7.1 µM,–,–,–
COc1cc2c(c(Oc3ccc(C[C@H]4c5cc(OC)c(OC)c(OC)c5CCN4C)cc3)c1OC)C[C@H]1c3c(c(OC)c(OC)c(OC)c3-2)CCN1C,1.16 µM,6.05 µM,–,–,–
COc1cc2c(cc1OC)[C@H](Cc1ccc(Oc3c(OC)c(OC)cc4c3cc3c5c(c(OC)c(OC)c(OC)c54)CCN3C)cc1)N(C)CC2,2.41 µM,2.56 µM,–,–,–
COc1cc2c(c(O)c1OC)CC[N@+](C)([O-])[C@H]2Cc1ccc(Oc2c3c(cc(OC)c2OC)-c2c(OC)c(OC)c(OC)c4c2[C@H](C3)N(C)CC4)cc1,2.86 µM,12.7 µM,–,–,–
COc1cc2c(c(Oc3ccc(C[C@H]4c5cc(OC)c(OC)c(OC)c5CC[N@+]4(C)[O-])cc3)c1OC)C[C@H]1c3c(c(OC)c(OC)c(OC)c3-2)CCN1C,4.21 µM,8.35 µM,–,–,–
O=c1[nH]cc(F)c(=O)[nH]1 [FLUOROURACIL],–,22 µM,–,–,–
COc1cc2c(c(O)c1OC)CCN(C)[C@H]2Cc1ccc(Oc2c3c(cc(OC)c2OC)-c2c(OC)c(OC)c(OC)c4c2[C@H](C3)N(C)CC4)cc1,1.01 µM,2.47 µM,9,2,3
COc1cc2c(cc1OC)[C@H](Cc1ccc(Oc3c4c(cc(OC)c3OC)-c3c(OC)c(OC)cc5c3[C@H](C4)N(C)CC5)cc1)N(C)CC2,1.44 µM,2.72 µM,–,–,–
CC[C@@]1(O)C(=O)OCc2c1cc1n(c2=O)Cc2cc3ccccc3nc2-1 [CAMPTOTHECIN],0.92 µM,6.96 µM,–,–,–
COc1cc2c(cc1OC)C1=Cc3c(cc(OC)c(OC)c3Oc3cc4c(cc3OC)-c3c(OC)c(OC)c(OC)c5c3[C@H](C4)N(C)CC5)CN1CC2,1.77 µM,11.6 µM,–,–,–
COc1cc2c(cc1OC)[C@H](Cc1ccc(Oc3c4c(cc(OC)c3OC)-c3c(OC)c(OC)c(OC)c5c3[C@H](C4)N(C)CC5)cc1)N(C)CC2 [THALIFABERINE],1.58 µM,7.27 µM,–,–,–
COc1cc2c(c(OC)c1OC)CCN(C)[C@H]2Cc1ccc(Oc2c(OC)c(OC)cc3c2cc2c4c(c(OC)c(OC)c(OC)c43)CCN2C)cc1,2.12 µM,6.01 µM,–,–,–
COc1cc2c(c(O)c1OC)CCN(C)[C@H]2Cc1ccc(Oc2c3c(cc(OC)c2OC)-c2c(OC)c(OC)cc4c2[C@H](C3)N(C)CC4)cc1,2.1 µM,5.85 µM,–,–,–
COc1cc2c(cc1OC)-c1cc3c(Oc4cc5c(cc4OC)-c4c(OC)c(OC)c(OC)c6c4[C@H](C5)N(C)CC6)c(OC)c(OC)cc3c(=O)n1CC2,10.3 µM,3.72 µM,–,–,–
